Hits are enriched below; roughly 2.9% of the tested compounds scored in any of these assays.
Runt-CBFb FRET: Runt domain-CBFb interaction inhibition. AID 1496. 220,000 compounds, 0.46% hits. Cerulean-Runt/Venus-CBFb FRET ratio 530/480, 1 h. inhibition, % at 20 µM;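 active means inhibition over about 50% at 20 µM in the single-dose screen, limit read from the data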;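 further: 0% = DMSO wells and 100% = excess unlabeled CBFb competitor control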
Target sequence (Q01196 whole entry, looked up, the tested form may be a part): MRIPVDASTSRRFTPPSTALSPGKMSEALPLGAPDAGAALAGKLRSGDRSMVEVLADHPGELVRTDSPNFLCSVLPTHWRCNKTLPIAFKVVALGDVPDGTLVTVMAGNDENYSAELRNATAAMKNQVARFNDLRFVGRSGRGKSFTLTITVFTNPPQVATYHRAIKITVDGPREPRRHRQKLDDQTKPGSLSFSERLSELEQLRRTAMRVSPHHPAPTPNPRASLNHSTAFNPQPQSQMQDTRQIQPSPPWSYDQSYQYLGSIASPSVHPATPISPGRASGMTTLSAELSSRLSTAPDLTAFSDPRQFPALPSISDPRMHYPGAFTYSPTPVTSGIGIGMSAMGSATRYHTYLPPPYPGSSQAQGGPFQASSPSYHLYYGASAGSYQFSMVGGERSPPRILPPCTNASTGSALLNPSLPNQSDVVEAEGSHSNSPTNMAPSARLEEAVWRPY
Target sequence (Q13951 whole entry, looked up, the tested form may be a part): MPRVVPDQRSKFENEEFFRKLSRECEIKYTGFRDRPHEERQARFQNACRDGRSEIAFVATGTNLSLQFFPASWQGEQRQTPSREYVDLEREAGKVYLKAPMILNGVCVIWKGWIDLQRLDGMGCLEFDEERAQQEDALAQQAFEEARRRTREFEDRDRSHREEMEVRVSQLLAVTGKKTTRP
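Assay system: Cerulean-tagged RUNX1 Runt domain (FRET donor) fusion protein / Amount: 100 nM each of Venus-CBFb and Cerulean-Runt domain / Medium: Tris buffer pH 7.5 with salts and BSA / Also added: Venus-CBFb 100 nM / Schedule: 1 h complex formation plus 1 h compound treatment, room temperature / Signal: FRET fluorescence / Read-out: loss of energy transfer signal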
Runt-SMMHC FRET: Runt domain-CBFb-SMMHC interaction inhibition; inhibition, % at 20 µM; 220,000 compounds, 0.74% hits; Q01196+Q13951; AID 1434; Cerulean-Runt/Venus-CBFb-SMMHC FRET ratio 530/480, 1 h;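 active means mean inhibition across duplicate retests at 20 µM reaching about 50%, limit read from the data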;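 further: 0% = DMSO wells and 100% = wells with excess untagged CBFb-SMMHC; inhibitors lower the FRET ratio by blocking Runt binding to CBFb-SMMHC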
Wee1 stabilizer: blocks degradation of human Wee1 kinase | P30291 | 220,000 compounds, 1.2% hits | AID 1321 | HeLa Luc-Wee1K328M stability, luciferase luminescence; 100% = proteasome inhibitor MG132 effect | reporter increase, % at 5 µM;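 active means activation above the mean of all tested compounds plus 3 SD, set per screening run, cut at about 8.8% in these data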;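 further: cells exposed to compound for 20 h before luminescence read; 0% = DMSO alone and 100% = MG132 at 30 µM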
RanGTP-Imp inh: disruptors of Ran-importin-beta complex formation – biochemical, FRET, CFP-Ran, YFP-importin-beta, homogeneous, primary screen. cell-free CFP-Ran/YFP-importin-beta FRET ratio. inhibition, % (test concentration not listed). 300,000 compounds, 1.1% hits. AID 2216;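 active means more than half of the replicate wells show a fall in the fluorescence ratio signal beyond about 16%, limit read from the data, passing the limit was not always enough; inconclusive means exactly half of the replicate wells pass the set limit; inactive means fewer than half of replicates pass the limit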;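 further: 0% = DMSO wells and 100% = Ran loaded with GDP instead of GTP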
AI-2 QS mod: Vibrio harveyi AI-2 quorum sensing modulation; Vibrio harveyi JMH597 AI-2 luminescence/OD600 ratio, 9 h; hits give low values; strain lacks LuxN and CqsS sensors; 0 = neutral-control median; activity change, % at 7.5 µM; 300,000 compounds, 0.4% hits; AID 2094; in the data active means activity change below about -75%, passing the limit was not always enough; inconclusive means no clear call, values can overlap the other calls;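 further: luminescence divided by OD600 gain over 9 h not by final OD600 alone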
proKLK7 act: activators of human kallikrein-7 zymogen | activation, % at 7 µM | P49862 | 370,000 compounds, 0.9% hits | purified proKLK7, EDANS-DABCYL substrate fluorescence; 100% is mature enzyme control, 0% vehicle;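 active means activation above the mean of all tested compounds plus 3 SD, computed per campaign excluding outliers beyond control limits, cut at about 13% in these data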
* hit, by the source's call; ? = inconclusive; · = no result shown.

SMILES | Runt-CBFb FRET | Runt-SMMHC FRET | Wee1 stabilizer | RanGTP-Imp inh | AI-2 QS mod | proKLK7 act
CN(C)S(=O)(=O)c1ccc(C(=O)OCC(=O)NC(=O)NC2CCCC2)cc1 | · | · | · | · | · | -1
CC1(C(=O)NC2CCc3ccccc32)CCN1CCc1ccccc1 (configuration not stated) | · | · | · | · | · | 0
CCOCCCNC(=S)NCCCNc1nc2c(C)cc(C)cc2cc1C#N | 37 | 91* | 2 | · | · | 0
O=C(NNC(=O)C1C2CCCCC21)c1coc(=O)c(Br)c1 (configuration not stated) | 21 | 80 | 0 | 6 | 44 | -6
COc1ccc(NC(=O)N2CCN(C(=O)Nc3ccc(OC)cc3)CC2)cc1 | 1 | 0 | 0 | -4 | 21 | 0
CCC(C)c1ccc(O)c(NC(=S)NC(=O)c2cccnc2)c1 (configuration not stated) | 1 | 2 | 4 | -3 | -36 | 1
Cc1cccnc1NC(=S)NC(=O)c1cncc(Br)c1 | 1 | 6 | -5 | -2 | 19 | 32*
CC1=Nc2ccccc2/C1=C/c1nc(-c2ccc(C)s2)oc1O | -17 | -36 | 7 | 37* | 6 | 9
NS(=O)(=O)c1ccc(NC(=O)COC(=O)c2ccc(Cl)cc2[N+](=O)[O-])cc1 | -2 | 0 | 11* | -9 | -13 | 0
CCC(=O)N1CC2(C)CN(C(=O)CC)CC(C)(C1)C2 | -1 | 3 | -3 | 17* | 23 | 0
Cc1ccc(CN2CCCCC(NC(=O)c3ccc(COc4ccccc4)cc3)C2=O)cc1 (configuration not stated) | · | · | · | · | · | 0
CC(C)(C)NC(=O)NC(=O)CN1CCCc2ccccc21 | -2 | -2 | -2 | · | -12 | 0
CC(=O)c1c(N2CCN(c3ccccn3)CC2)nc(=S)n(-c2ccccc2)c1C | 93* | 99* | -2 | 57* | 1 | 1
S=C(NCc1ccccc1)NCc1ccc2c(c1)OCO2 | 2 | 3 | 8.9* | 3 | -4 | 1
CCC(Oc1ccccc1)C(=O)NC1C(=O)N2C1SC(C)(C)C2C(=O)O (configuration not stated) | -2 | 1 | -2 | 9 | 21 | 0
O=C1CN2CCC1C/C2=C\c1ccnc2c(Cl)cccc12 (configuration not stated) | 2 | -1 | 0 | -3 | 20 | -1
CCCCn1c(N)c(N(CC(C)C)C(=O)c2cc3ccccc3cc2OC)c(=O)[nH]c1=O | · | · | · | · | · | 0
Cc1ccc(C)c(NC(=O)c2nnn(Cc3ccccc3)c2N)c1 | 0 | -32 | -4 | 168* | 9 | 0
Nc1nc(Nc2ccccc2F)nc(NCc2ccccc2)c1[N+](=O)[O-] | -1 | 2 | 9.6* | 9 | 7 | 0
CCCc1[nH]nc2c1C1(CCN(C(=O)OCc3ccccc3)CC1)C(C#N)=C(N)O2 | 8 | 42 | 3 | -4 | 26 | 0
O=C(CSc1nnc(NC(=O)c2c(F)cccc2F)s1)Nc1ccc(F)cc1 | · | · | 10* | 3 | 17 | 0
Cc1nc2ccn(Cc3ccccc3)c(=O)c2cc1C(=O)N1CCN(c2ccc(F)cc2)CC1 | · | · | · | 69* | -31 | 0
CCN1C(=O)[C@H]2[C@@H](c3ccc(C(F)(F)F)cc3)N[C@]3(CCCN(Cc4ccc(Cl)cc4)C3=O)[C@H]2C1=O | · | · | · | · | · | 1
C=CCN(Cc1ccc(OC)c(OC)c1)C(=O)c1cc2cc(F)ccc2[nH]1 | · | · | · | 2 | 5 | 0
O=C1CCCN=C(Nc2ccc(F)c(Cl)c2)S1 | -2 | -6 | -1 | 6 | 42 | 1
SMILES | Runt-CBFb FRET | Runt-SMMHC FRET | Wee1 stabilizer | RanGTP-Imp inh | AI-2 QS mod | proKLK7 act
C=CCN1C(=O)c2n[nH]c(COC)c2C1c1ccc(F)cc1 (configuration not stated) | · | · | · | · | · | 0
CN1CCc2nc(NC(=O)c3cccc(S(=O)(=O)N4CCc5ccccc54)c3)sc2C1 | 45 | 84* | 1 | 48* | · | 0
CCOc1ccc(C2OC34CCCCC3C(C#N)(C#N)C2(C#N)C(=N)O4)cc1OC (configuration not stated) | 25 | 25 | -1 | 45* | 23 | ·
O=C(COC(=O)c1cc(=O)[nH]c2ccccc12)NCCc1ccccc1 | · | · | · | · | · | -44
Cc1ccc2c(SCC(=O)NCc3ccco3)nc(-c3ccc(F)cc3)nc2c1 | 0 | 5 | -3 | -1 | -5 | 0
COCC(C)OC(=O)C(C#N)c1nc2ccccc2nc1N1CCN(Cc2ccccc2)CC1 (configuration not stated) | 44 | 72* | 0 | 7 | 4 | 1
COc1cccc(CN(C)Cc2cc(=O)oc3c(C)c(C)ccc23)c1 | · | · | · | 2 | 6 | 1
CCN1CCc2c(sc(NC(=O)c3ccc(S(=O)(=O)N4CCCC4)cc3)c2C(=O)NC)C1 | · | · | · | 46* | 28 | 3
CN(C)c1ccc(/C=C(\Cl)c2nc3ccccc3s2)cc1 | 39 | 81* | -2 | · | · | ·
COc1ccc(-c2cc(C(F)(F)F)nc(SCCC(=O)N3CCN(C)CC3)n2)cc1 | · | · | · | · | · | 0
COc1ccc2cc(C(N)=O)/c(=N\NC(=O)c3ccccc3)oc2c1 | · | · | · | 14 | -1 | 4
C=CCc1cccc(CNc2cnc3ccccc3c2)c1O | · | · | · | 0 | -77* | 6
O=C(CN1CCCc2ccccc21)NC(=O)NC1CCCCC1 | -1 | -6 | 9.2* | 1 | 21 | 0
Nc1nc2nc(-c3ccc(Cl)cc3)cc(C(F)(F)F)n2n1 | 24 | 76* | -2 | ? | 18 | ·
CCOC(=O)c1c(/N=C/N(C)C)sc(C=O)c1-c1ccccc1 | 103* | 134* | 0 | 6 | 16 | 0
CCO[C@@H]1OC(C(=O)NC2CC2)=C[C@H](C2CC2)[C@H]1CCCO | -1 | 0 | · | 30* | 24 | 0
CCOC(=O)c1cc2c(=O)n3ccccc3nc2n(CCOC)c1=NC(=O)c1c(-c2c(F)cccc2Cl)noc1C | 68* | 86* | 0 | · | 7 | 0
O=S(=O)(Nc1cc(Cl)cc(Cl)c1)N1CCOCC1 | · | · | · | 0 | 8 | -1
CN(C(=O)c1cccc(NC(=O)Cc2ccc(NC(=O)C3CCN(C(=O)CCc4ccccc4)CC3)cc2)c1)C1CCCC1 | · | · | · | · | · | 1
COC(=O)c1cc(NS(=O)(=O)c2ccc(NC(C)=O)cc2)ccc1Cl | 2 | -8 | -1 | 4 | 23 | 0
S=c1[nH]nc(C2CCCCC2)n1/N=C/C=C/c1ccccc1 | 8 | 15 | 0 | -1 | -92* | 0
CCCCN1CN2Cc3cc(F)ccc3C2CS1(=O)=O (configuration not stated) | · | · | · | · | · | 0
CCCCc1ccc(NC2=NCC(=O)N2CCc2ccccc2)cc1 | -1 | -3 | 0 | 1 | -21 | 0

Compound activity (PubChem)
